# According to ChEMBL document CHEMBL4052816, “Development of Clickable Monophosphoryl Lipid A Derivatives toward Semisynthetic Conjugates with Tumor-Associated Carbohydrate Antigens” (J Med Chem, 2017):
# Active and inactive are the calls of the source. No cut-off for these calls is given here.
# Assays:
# BMDM [1] = test: Immunostimulatory activity in C57BL/6 mouse BMDM assessed as increase in IL-2 production at 20 ug/ml after 6 to 72 hrs by immunoassay; type: functional, cell-based
# Summary of the method: (§1)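 Bone marrow macrophages from wild-type C57BL/6 mice (0.5 × 10^6/well) were grown for 24 h, then given fresh medium containing compound at 20 μg/mL for 6, 24, 48 and 72 h. Three independent experiments were run, means ± SD.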
# BMDM [2] = test: Immunostimulatory activity in C57BL/6 mouse BMDM assessed as increase in IL-4 production at 20 ug/ml after 6 to 72 hrs by immunoassay; type: functional, cell-based; summary of the method: as §1
# BMDM [3] = test: Immunostimulatory activity in C57BL/6 mouse BMDM assessed as increase in IL-5 production at 20 ug/ml after 6 to 72 hrs by immunoassay; type: functional, cell-based; summary of the method: as §1
# BMDM [4] = test: Immunostimulatory activity in C57BL/6 mouse BMDM assessed as increase in IL-10 production at 20 ug/ml after 6 to 72 hrs by immunoassay; type: functional, cell-based; summary of the method: as §1
# BMDM [5] = test: Immunostimulatory activity in C57BL/6 mouse BMDM assessed as increase in IL-12 production at 20 ug/ml after 6 to 72 hrs by immunoassay; type: functional, cell-based; summary of the method: as §1
# BMDM [6] = test: Immunostimulatory activity in C57BL/6 mouse BMDM assessed as increase in IFN-gamma production at 20 ug/ml after 6 to 72 hrs by immunoassay; type: functional, cell-based; summary of the method: as §1
# BMDM [7] = test: Immunostimulatory activity in C57BL/6 mouse BMDM assessed as increase in GM-CSF production at 20 ug/ml after 6 to 72 hrs by immunoassay; type: functional, cell-based; summary of the method: as §1
# BMDM [8] = test: Immunostimulatory activity in C57BL/6 mouse BMDM assessed as increase in MHC-class 2 production at 20 ug/ml after 6 to 72 hrs by flow cytometric method; type: functional, cell-based
# Summary of the method: (§2)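 C57BL/6 BMDM (0.5 × 10^6/well) were stimulated with compound at 20 μg/mL for 6, 24, 48 and 72 h. Cells were then stained with phycoerythrin-conjugated anti-CD40, anti-CD80 or anti-CD86, plus allophycocyanin-conjugated anti-MHC class II. Isotype antibodies set nonspecific binding, and cells were analysed by flow cytometry. Three independent experiments were run.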
# BMDM [9] = test: Immunostimulatory activity in C57BL/6 mouse BMDM assessed as increase in CD40 production at 20 ug/ml after 6 to 72 hrs by flow cytometric method; type: functional, cell-based; summary of the method: as §2
# BMDM [10] = test: Immunostimulatory activity in C57BL/6 mouse BMDM assessed as increase in CD80 production at 20 ug/ml after 6 to 72 hrs by flow cytometric method; type: functional, cell-based; summary of the method: as §2
# BMDM [11] = test: Immunostimulatory activity in C57BL/6 mouse BMDM assessed as increase in CD86 production at 20 ug/ml after 6 to 72 hrs by flow cytometric method; type: functional, cell-based; summary of the method: as §2
# THP-1 [12] = test: Immunostimulatory activity in human THP1 cells assessed as increase in IL-8 production at 20 ug/ml after 6 to 72 hrs by ELISA; type: functional, cell-based
# Summary of the method: (§3)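 THP-1 cells (0.5 × 10^6/well) were grown in RPMI/10% FBS for 24 h, then given fresh medium containing compound at 20 μg/mL for 6, 24, 48 and 72 h. Cell-free supernatants were assayed for IL-8 and IL-6 by ELISA, and for IL-10, IFN-γ and TNF-α by a human Th1/Th2 multiplex bead immunoassay. Results were pooled from three independent experiments, means ± SD.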
# THP-1 [13] = test: Immunostimulatory activity in human THP1 cells assessed as increase in IL-10 production at 20 ug/ml after 6 to 72 hrs by immunoassay; type: functional, cell-based; summary of the method: as §3
# THP-1 [14] = test: Immunostimulatory activity in human THP1 cells assessed as increase in TNF-alpha production at 20 ug/ml after 6 to 72 hrs by immunoassay; type: functional, cell-based; summary of the method: as §3
# THP-1 [15] = test: Immunostimulatory activity in human THP1 cells assessed as increase in IFN-gamma production at 20 ug/ml after 6 to 72 hrs by immunoassay; type: functional, cell-based; summary of the method: as §3
# THP-1 [16] = test: Cytotoxicity against human THP1 cells assessed as decrease in cell viability at 0.1 to 20 ug/ml after 6 to 48 hrs by SRB assay; type: cell-based
# Summary of the method: (§4)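 THP-1 cells and C57BL/6 wild-type bone marrow-derived macrophages were kept in RPMI with 10% FBS, penicillin and streptomycin at 37 °C and 5% CO2. BMDM medium also contained gentamycin. Cells were exposed to compound at 20, 10, 1 and 0.1 μg/mL, and viability was read with a colorimetric assay.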
# BMDM [17] = test: Immunostimulatory activity in C57BL/6 mouse BMDM assessed as increase in IL-6 production at 20 ug/ml after 6 to 72 hrs by ELISA; type: functional, cell-based; summary of the method: as §1
# BMDM [18] = test: Immunostimulatory activity in C57BL/6 mouse BMDM assessed as increase in TNFalpha production at 20 ug/ml after 6 to 72 hrs by ELISA; type: functional, cell-based; summary of the method: as §1
# [19] = Cytotoxicity against C57BL/6 mouse BMDM assessed as decrease in cell viability at 20 ug/ml after 6 to 48 hrs by SRB assay; type: cell-based; summary of the method: as §4
# THP-1 [20] = test: Immunostimulatory activity in human THP1 cells assessed as increase in IL-6 production at 20 ug/ml after 6 to 72 hrs by ELISA; type: functional, cell-based; summary of the method: as §3
SMILES,Activity (BMDM [1]),Activity (BMDM [2]),Activity (BMDM [3]),Activity (BMDM [4]),Activity (BMDM [5]),Activity (BMDM [6]),Activity (BMDM [7]),Activity (BMDM [8]),Activity (BMDM [9]),Activity (BMDM [10]),Activity (BMDM [11]),Activity (THP-1 [12]),Activity (THP-1 [13]),Activity (THP-1 [14]),Activity (THP-1 [15]),Activity (THP-1 [16]),Activity (BMDM [17]),Activity (BMDM [18]),Activity [19],Activity (THP-1 [20])
CCCCCCCCCCCCCC(=O)O[C@H](CCCCCCCCCCC)CC(=O)O[C@@H]1[C@@H](NC(=O)C[C@@H](CCCCCCCCCCC)OC(=O)CCCCCCCCCCC)[C@H](OC[C@H]2OC(O)[C@H](NC(=O)C[C@H](O)CCCCCCCCCCC)[C@@H](OC(=O)C[C@H](O)CCCCCCCCCCC)[C@@H]2O)O[C@H](C(=O)NCCCCCCN=[N+]=[N-])[C@H]1OP(=O)(O)O (stereo partly specified),inactive,inactive,inactive,inactive,inactive,inactive,inactive,inactive,inactive,inactive,inactive,Active,Active,Active,inactive,Non-Toxic,,,,
C#CCCCCNC(=O)[C@H]1O[C@@H](OC[C@H]2OC(O)[C@H](NC(=O)C[C@H](O)CCCCCCCCCCC)[C@@H](OC(=O)C[C@H](O)CCCCCCCCCCC)[C@@H]2O)[C@H](NC(=O)C[C@@H](CCCCCCCCCCC)OC(=O)CCCCCCCCCCC)[C@@H](OC(=O)C[C@@H](CCCCCCCCCCC)OC(=O)CCCCCCCCCCCCC)[C@@H]1OP(=O)(O)O (stereo partly specified),inactive,inactive,inactive,inactive,inactive,inactive,inactive,inactive,inactive,inactive,inactive,Active,Active,Active,inactive,Non-Toxic,Active,Active,Toxic,
CCCCCCCCCCCCCC(=O)O[C@H](CCCCCCCCCCC)CC(=O)O[C@@H]1[C@@H](NC(=O)C[C@@H](CCCCCCCCCCC)OC(=O)CCCCCCCCCCC)[C@H](OC[C@H]2OC(O)[C@H](NC(=O)C[C@H](O)CCCCCCCCCCC)[C@@H](OC(=O)C[C@H](O)CCCCCCCCCCC)[C@@H]2O)O[C@H](C(=O)O)[C@H]1OP(=O)(O)O (stereo partly specified),inactive,inactive,inactive,inactive,inactive,inactive,inactive,inactive,inactive,inactive,inactive,Active,Active,Active,inactive,Non-Toxic,Active,Active,,Active
C=CCCCNC(=O)[C@H]1O[C@@H](OC[C@H]2OC(O)[C@H](NC(=O)C[C@H](O)CCCCCCCCCCC)[C@@H](OC(=O)C[C@H](O)CCCCCCCCCCC)[C@@H]2O)[C@H](NC(=O)C[C@@H](CCCCCCCCCCC)OC(=O)CCCCCCCCCCC)[C@@H](OC(=O)C[C@@H](CCCCCCCCCCC)OC(=O)CCCCCCCCCCCCC)[C@@H]1OP(=O)(O)O (stereo partly specified),inactive,inactive,inactive,inactive,inactive,inactive,inactive,inactive,inactive,inactive,inactive,Active,Active,Active,Active,Non-Toxic,Active,,Toxic,Active
CCCCCCCCCCCCCC(=O)O[C@H](CCCCCCCCCCC)CC(=O)O[C@@H]1[C@@H](NC(=O)C[C@@H](CCCCCCCCCCC)OC(=O)CCCCCCCCCCC)[C@H](OC[C@H]2OC(O)[C@H](NC(=O)C[C@@H](CCCCCCCCCCC)OC(=O)C[C@H](O)CCCCCCCCCCCCC)[C@@H](O)[C@@H]2O)O[C@H](CO)[C@H]1OP(=O)(O)O (stereo partly specified),,,,,,,,Active,Active,Active,Active,Active,Active,,inactive,,,,,
CCCCCCCCCCCCCC(=O)O[C@H](CCCCCCCCCCC)CC(=O)O[C@@H]1[C@@H](NC(=O)C[C@@H](CCCCCCCCCCC)OC(=O)CCCCCCCCCCC)[C@H](OC[C@H]2OC(O)[C@H](NC(=O)C[C@H](O)CCCCCCCCCCC)[C@@H](OC(=O)C[C@H](O)CCCCCCCCCCC)[C@@H]2O)O[C@H](C(=O)NCCCCCSCCCO[C@H]2O[C@H](CO)[C@H](O)[C@H](O)[C@H]2NC(C)=O)[C@H]1OP(=O)(O)O (stereo partly specified),inactive,inactive,inactive,inactive,inactive,inactive,inactive,inactive,inactive,inactive,inactive,Active,Active,,Active,Non-Toxic,,Active,Toxic,Active
CCCCCCCCCCCCCC(=O)O[C@H](CCCCCCCCCCC)CC(=O)O[C@@H]1[C@@H](NC(=O)C[C@@H](CCCCCCCCCCC)OC(=O)CCCCCCCCCCC)[C@H](OC[C@H]2OC(O)[C@H](NC(=O)C[C@H](O)CCCCCCCCCCC)[C@@H](OC(=O)C[C@H](O)CCCCCCCCCCC)[C@@H]2O)O[C@H](C(=O)NCCCCCSCCCO[C@H]2O[C@H](CO)[C@H](O)[C@H](O[C@@H]3O[C@H](CO)[C@H](O)[C@H](O)[C@H]3O)[C@H]2NC(C)=O)[C@H]1OP(=O)(O)O (stereo partly specified),inactive,inactive,inactive,inactive,inactive,inactive,inactive,inactive,inactive,inactive,inactive,Active,Active,Active,Active,Non-Toxic,Active,inactive,,
